Results as given in ChEMBL document CHEMBL1153324, “Potent inhibitors of Huntingtin protein aggregation in a cell-based assay” (Bioorg Med Chem Lett, 2009).

Biological target: T1, Huntingtin (Homo sapiens, UniProt P42858)
Assay: Inhibition of Huntingtin protein aggregation by cell based assay
Conditions: not given; call rule not given here
In short: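 Stable transfectants express mutant huntingtin fused to mCFP from a tet-regulatable gene. Cells are seeded in 96-well format and treated with compound for 72 h. Controls are 2 μg/mL doxycycline and 0.1% DMSO (no dox). Aggregation is scored as the presence and magnitude of fluorescent intracellular inclusions (% cells with aggregates, aggregates per cell), and an IC50 is derived.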

T1 sequence (P42858 whole entry): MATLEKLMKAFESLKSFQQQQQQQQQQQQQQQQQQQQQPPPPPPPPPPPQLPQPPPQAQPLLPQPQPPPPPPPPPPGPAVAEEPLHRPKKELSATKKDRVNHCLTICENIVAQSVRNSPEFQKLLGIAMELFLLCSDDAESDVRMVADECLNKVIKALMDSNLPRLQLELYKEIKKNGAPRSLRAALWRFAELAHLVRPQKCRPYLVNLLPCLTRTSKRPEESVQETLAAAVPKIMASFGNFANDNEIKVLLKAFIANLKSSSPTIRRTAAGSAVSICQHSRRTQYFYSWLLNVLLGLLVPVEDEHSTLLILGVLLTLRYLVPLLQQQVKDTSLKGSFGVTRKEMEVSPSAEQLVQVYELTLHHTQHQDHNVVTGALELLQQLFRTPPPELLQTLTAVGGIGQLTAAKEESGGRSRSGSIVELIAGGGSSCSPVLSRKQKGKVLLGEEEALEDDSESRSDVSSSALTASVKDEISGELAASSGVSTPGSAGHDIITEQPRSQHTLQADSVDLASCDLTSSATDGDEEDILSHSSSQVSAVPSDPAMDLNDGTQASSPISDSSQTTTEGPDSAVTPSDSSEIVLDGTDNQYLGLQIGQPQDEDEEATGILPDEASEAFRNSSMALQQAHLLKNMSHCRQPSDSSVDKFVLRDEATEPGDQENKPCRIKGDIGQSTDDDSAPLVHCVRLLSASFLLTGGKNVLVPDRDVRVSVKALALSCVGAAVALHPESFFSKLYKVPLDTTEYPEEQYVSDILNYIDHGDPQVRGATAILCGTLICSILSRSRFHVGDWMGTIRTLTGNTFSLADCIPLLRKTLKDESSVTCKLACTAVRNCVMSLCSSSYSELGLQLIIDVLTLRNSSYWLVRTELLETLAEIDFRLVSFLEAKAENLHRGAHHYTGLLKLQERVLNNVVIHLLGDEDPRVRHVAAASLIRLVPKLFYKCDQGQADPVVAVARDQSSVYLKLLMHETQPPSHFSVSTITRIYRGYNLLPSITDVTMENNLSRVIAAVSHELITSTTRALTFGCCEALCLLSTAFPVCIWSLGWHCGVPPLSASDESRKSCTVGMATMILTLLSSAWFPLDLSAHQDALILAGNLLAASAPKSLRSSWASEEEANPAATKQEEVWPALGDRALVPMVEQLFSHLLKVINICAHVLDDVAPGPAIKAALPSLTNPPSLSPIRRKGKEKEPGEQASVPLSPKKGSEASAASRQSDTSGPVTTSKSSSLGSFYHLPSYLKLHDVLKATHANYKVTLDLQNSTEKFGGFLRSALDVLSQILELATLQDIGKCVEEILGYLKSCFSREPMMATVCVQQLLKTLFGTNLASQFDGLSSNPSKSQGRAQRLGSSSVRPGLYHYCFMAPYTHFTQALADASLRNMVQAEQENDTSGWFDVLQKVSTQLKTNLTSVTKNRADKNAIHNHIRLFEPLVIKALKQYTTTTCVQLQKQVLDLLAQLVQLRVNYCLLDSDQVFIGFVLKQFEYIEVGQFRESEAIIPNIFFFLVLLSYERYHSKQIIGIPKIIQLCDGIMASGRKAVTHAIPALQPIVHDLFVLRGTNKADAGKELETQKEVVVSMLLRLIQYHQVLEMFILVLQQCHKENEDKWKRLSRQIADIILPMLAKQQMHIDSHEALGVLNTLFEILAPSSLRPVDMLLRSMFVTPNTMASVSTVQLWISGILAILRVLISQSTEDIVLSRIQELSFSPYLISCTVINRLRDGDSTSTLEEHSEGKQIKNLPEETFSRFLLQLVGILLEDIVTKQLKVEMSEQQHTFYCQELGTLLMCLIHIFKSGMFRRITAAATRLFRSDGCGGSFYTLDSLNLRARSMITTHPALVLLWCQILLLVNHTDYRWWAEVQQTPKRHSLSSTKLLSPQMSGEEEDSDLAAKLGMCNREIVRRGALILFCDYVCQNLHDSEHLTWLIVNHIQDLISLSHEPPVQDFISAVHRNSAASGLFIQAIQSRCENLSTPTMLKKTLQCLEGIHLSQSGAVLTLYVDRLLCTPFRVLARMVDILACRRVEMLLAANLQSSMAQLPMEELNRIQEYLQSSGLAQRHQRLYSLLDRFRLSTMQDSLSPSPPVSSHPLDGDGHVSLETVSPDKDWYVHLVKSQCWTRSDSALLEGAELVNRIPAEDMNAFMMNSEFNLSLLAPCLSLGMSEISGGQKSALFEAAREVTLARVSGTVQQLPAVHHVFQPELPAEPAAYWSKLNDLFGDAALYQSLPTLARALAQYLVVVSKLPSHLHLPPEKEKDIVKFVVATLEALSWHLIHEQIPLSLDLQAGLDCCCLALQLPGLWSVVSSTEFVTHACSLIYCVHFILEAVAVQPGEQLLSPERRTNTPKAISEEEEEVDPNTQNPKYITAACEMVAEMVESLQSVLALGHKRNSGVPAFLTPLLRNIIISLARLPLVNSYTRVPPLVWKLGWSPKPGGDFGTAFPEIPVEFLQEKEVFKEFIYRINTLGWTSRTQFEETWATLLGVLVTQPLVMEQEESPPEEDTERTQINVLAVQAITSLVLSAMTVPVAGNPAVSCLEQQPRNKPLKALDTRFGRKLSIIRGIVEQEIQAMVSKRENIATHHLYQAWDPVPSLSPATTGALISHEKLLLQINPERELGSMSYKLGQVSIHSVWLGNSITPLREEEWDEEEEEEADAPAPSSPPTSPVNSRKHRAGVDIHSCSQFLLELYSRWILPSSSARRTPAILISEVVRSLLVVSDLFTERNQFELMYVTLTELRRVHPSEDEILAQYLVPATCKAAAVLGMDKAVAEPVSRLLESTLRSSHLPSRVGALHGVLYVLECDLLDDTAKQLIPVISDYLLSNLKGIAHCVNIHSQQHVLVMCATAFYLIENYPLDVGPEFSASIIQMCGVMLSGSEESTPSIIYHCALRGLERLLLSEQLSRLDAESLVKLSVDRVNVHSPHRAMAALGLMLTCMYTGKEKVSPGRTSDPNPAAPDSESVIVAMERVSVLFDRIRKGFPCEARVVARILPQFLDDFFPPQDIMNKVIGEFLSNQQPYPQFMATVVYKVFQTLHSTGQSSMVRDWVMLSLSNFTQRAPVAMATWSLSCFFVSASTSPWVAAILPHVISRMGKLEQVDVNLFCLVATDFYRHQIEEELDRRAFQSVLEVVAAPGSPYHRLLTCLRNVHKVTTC

Row | IC50 | Structure (SMILES)
1 | Not Active | Brc1ccc2ncnc(N3CCN(Cc4ccc5c(c4)OCO5)CC3)c2c1
2 | Not Active | Clc1ccc2ncnc(NCCc3ccc(OCc4ccccc4)cc3)c2c1
3 | Not Active | Clc1ccc2ncnc(NCCc3ccc(OC4CCCC4)cc3)c2c1
4 | Not Active | Fc1ccc2ncnc(NCCc3ccc(Cl)cc3)c2c1
5 | Not Active | Clc1ccc(CCNc2ncnc3ccc(Br)cc23)cc1
6 | Not Active | Nc1ccc2ncnc(NCCc3ccc(Oc4ccccc4)cc3)c2c1
7 | Not Active | Clc1ccc2ncnc(NCCc3ccc(Oc4ccccc4)cc3)c2c1

Same assay, conditions: read-out: IC50

Row | IC50 [µM] | Structure (SMILES)
8 | 6.13 | Brc1ccc2ncnc(NCc3ccccc3)c2c1
9 | 1.11 | Oc1ccc(CCNc2ncnc3ccc(Br)cc23)cc1
10 | > 15.8 | Oc1ccc(CCNc2ncnc3ccccc23)cc1
11 | 5.36 | C=CCNc1ncnc2ccc(Br)cc12
12 | 10.5 | Clc1ccc(CCNc2ncnc3ccccc23)cc1
13 | 1.07 | Clc1ccc2ncnc(N3CCN(Cc4ccc5c(c4)OCO5)CC3)c2c1
14 | 3.44 | Clc1ccc(CCNc2ncnc3ccc(Cl)cc23)cc1
15 | 6.38 | Oc1ccc(CCNc2ncnc3ccc(F)cc23)cc1
16 | > 10 | Fc1ccc2ncnc(N3CCN(Cc4ccc5c(c4)OCO5)CC3)c2c1
17 | 8.13 | CCCNc1ncnc2ccc(Br)cc12
18 | 0.71 | Oc1ccc(CCNc2ncnc3ccc(Cl)cc23)cc1
19 | 4.48 | CCOC(=O)COc1ccc(CCNc2ncnc3ccc(Cl)cc23)cc1
20 | > 10 | c1ccc2c(N3CCN(Cc4ccc5c(c4)OCO5)CC3)ncnc2c1

Row | Structure (SMILES) | IC50 [µM]
21 | CN1CCN(c2ncnc3ccc(Cl)cc23)CC1 | > 10
22 | CN1CCN(c2ncnc3ccc(Br)cc23)CC1 | 1.31
23 | CCN1CCN(c2ncnc3ccccc23)CC1 | > 10
24 | CCN1CCN(c2ncnc3ccc(Br)cc23)CC1 | 2.21
25 | CN1CCN(c2ncnc3ccccc23)CC1 | > 10
26 | CCN1CCN(c2ncnc3ccc(F)cc23)CC1 | 5.26
27 | Brc1ccc2ncnc(N3CCNCC3)c2c1 | 2.74
28 | CN1CCN(c2ncnc3ccc(F)cc23)CC1 | > 10
29 | CCN1CCN(c2ncnc3ccc(Cl)cc23)CC1 | 3.63

Biological target: T1, Huntingtin
Assay: Inhibition of Huntingtin protein aggregation by yeast based assay
Conditions: not given

Row | EC50 [µM] | Structure (SMILES)
30 | 50 | Brc1ccc2ncnc(NCc3ccccc3)c2c1
31 | 50 | C=CCNc1ncnc2ccc(Br)cc12
32 | 50 | CCCNc1ncnc2ccc(Br)cc12
